According to ChEMBL document CHEMBL2016529, “Synthesis and biological evaluation of novel potent angiotensin II receptor antagonists with anti-hypertension effect” (Bioorg Med Chem, 2012):
Active and inactive are the calls of the source. No cut-off for these calls is given here.

How the values were obtained:
Rattus norvegicus [1] = test: Toxicity in rat spontaneous hypertensive model assessed as effect on heart rate at 15 mg/kg, po; assay type: organism-based; set-up: dose 15 mg/kg, route oral; settings: in vivo
Outline: (§1)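 Male spontaneously hypertensive rats, randomized into groups of ten. Compound suspended in 0.5% sodium carboxymethyl cellulose and given orally once at 15 or 30 mg/kg. Negative controls received the same volume of vehicle, and valsartan and irbesartan at equal doses served as positive controls. Blood pressure (SBP, DBP) and heart rate were monitored over 0–10 h after dosing with a biological signal analysis system.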

Rattus norvegicus [2] = test: Antihypertensive activity in rat spontaneous hypertensive model assessed as reduction in diastolic blood pressure at 15 mg/kg, po up to 10 hrs; assay type: functional, organism-based; set-up: dose 15 mg/kg; settings: Artery; outline: as §1
Rattus norvegicus [3] = test: Toxicity in rat spontaneous hypertensive model assessed as effect on heart rate at 30 mg/kg, po; assay type: organism-based; set-up: dose 30 mg/kg, route oral; settings: in vivo; outline: as §1
Rattus norvegicus [4] = test: Antihypertensive activity in rat spontaneous hypertensive model assessed as reduction in systolic blood pressure at 15 mg/kg, po up to 10 hrs; assay type: functional, organism-based; set-up: dose 15 mg/kg; settings: Artery; outline: as §1
Rattus norvegicus [5] = test: Antihypertensive activity in rat spontaneous hypertensive model assessed as reduction in diastolic blood pressure at 30 mg/kg, po up to 10 hrs; assay type: functional, organism-based; set-up: dose 30 mg/kg; settings: Artery; outline: as §1
Rattus norvegicus [6] = test: Antihypertensive activity in rat spontaneous hypertensive model assessed as time of maximum effect on systolic blood pressure at 30 mg/kg, po; assay type: functional, Artery; outline: as §1
Rattus norvegicus [7] = test: Antihypertensive activity in rat spontaneous hypertensive model assessed as time of maximum effect on diastolic blood pressure at 30 mg/kg, po; assay type: functional, Artery; outline: as §1
[8] = (§2) Displacement of [I125]angiotensin2 from AT1 receptor in Sprague-Dawley rat VSMC after 2.5 hrs by gamma spectrophotometry
Outline: (§3)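 Smooth muscle cells from rat aorta were isolated by collagenase digestion (1 h, 37 °C) and grown in DMEM with 15% FBS. Quiescent, confluent monolayers were incubated in PBS with 0.1 nM 125I-Ang II and compound at final 1×10^-12 to 1×10^-6 M for 2.5 h at 4 °C. Nonspecific binding was defined with 1×10^-6 M competitor. Cells were washed three times, lysed in 0.1 M NaOH, and bound radioactivity was gamma counted.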

Rattus norvegicus [9] = organism: Rattus norvegicus; test: as §2; outline: as §3
Rattus norvegicus [10] = test: Antihypertensive activity in rat spontaneous hypertensive model assessed as reduction in systolic blood pressure at 30 mg/kg, po up to 10 hrs; assay type: functional, organism-based; set-up: dose 30 mg/kg; settings: Artery; outline: as §1
[11] = Acute toxicity in ICR rat assessed as mortality at 2924 mg/kg, administered intragastrically after 14 days relative to control; assay type: organism-based; set-up: dose 2924 mg/kg, route intragastric; settings: in vivo, po, read-out: Activity
Outline: (§4)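 Normal ICR rats, 6–8 weeks, weighed individually; single intragastric doses of 5000.0, 3823.6, 2924.0, 2236.1, 1710.0 or 1000.0 mg/kg. Survival checked daily for two weeks. Animals observed continuously for physical signs of toxicity (skin changes, mobility, aggressiveness, respiratory movements). Survivors dissected at the end and organs examined for pathological changes.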

[12] = Acute toxicity in ICR rat assessed as mortality at 5000 mg/kg, administered intragastrically after 14 days relative to control; assay type: organism-based; set-up: dose 5000 mg/kg, route intragastric; settings: in vivo, po, read-out: Activity; outline: as §4
Rattus norvegicus [13] = test: Acute toxicity in ICR rat assessed as hypokinetic beginning at 3823.6 mg/kg, administered intragastrically after 5 hrs; assay type: organism-based; set-up: dose 3823.6 mg/kg, route intragastric; settings: in vivo, po; outline: as §4
Rattus norvegicus [14] = test: Acute toxicity in ICR rat assessed as hypokinetic beginning at 2236.1 mg/kg, administered intragastrically after 5 hrs; assay type: organism-based; set-up: dose 2236.1 mg/kg, route intragastric; settings: in vivo, po; outline: as §4
Rattus norvegicus [15] = test: Acute toxicity in ICR rat assessed as weight loss at 3823.6 mg/kg, administered intragastrically after 2 weeks; assay type: organism-based; set-up: dose 3823.6 mg/kg, route intragastric; settings: in vivo, po, 336 h; outline: as §4
Rattus norvegicus [16] = test: Acute toxicity in ICR rat assessed as weight loss at 1000 mg/kg, administered intragastrically after 2 weeks; assay type: organism-based; set-up: dose 1000 mg/kg, route intragastric; settings: in vivo, po, 336 h; outline: as §4
[17] = Acute toxicity in ICR rat assessed as mortality at 3823.6 mg/kg, administered intragastrically after 14 days relative to control; assay type: organism-based; set-up: dose 3823.6 mg/kg, route intragastric; settings: in vivo, po, read-out: Activity; outline: as §4
[18] = Acute toxicity in ICR rat assessed as mortality at 1000 mg/kg, administered intragastrically after 14 days relative to control; assay type: organism-based; set-up: dose 1000 mg/kg, route intragastric; settings: in vivo, po, read-out: Activity; outline: as §4
Rattus norvegicus [19] = test: Acute toxicity in ICR rat assessed as weight loss at 1710 mg/kg, administered intragastrically after 2 weeks; assay type: organism-based; set-up: dose 1710 mg/kg, route intragastric; settings: in vivo, po, 336 h; outline: as §4
[20] = Acute toxicity in intragastrically dosed ICR rat; assay type: organism-based; settings: in vivo, po
Outline: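 ICR rats (6–8 weeks, individually weighed) dosed intragastrically at 1000.0–5000.0 mg/kg (six dose levels); daily survival over 14 days. LD50 with 95% confidence limits obtained by logistic regression (GLM) curve fitting of 14-day mortality data.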

Rattus norvegicus [21] = test: Acute toxicity in ICR rat assessed as weight loss at 2236.1 mg/kg, administered intragastrically after 2 weeks; assay type: organism-based; set-up: dose 2236.1 mg/kg, route intragastric; settings: in vivo, po, 336 h; outline: as §4
[22] = Acute toxicity in ICR rat assessed as mortality at 2236.1 mg/kg, administered intragastrically after 14 days relative to control; assay type: organism-based; set-up: dose 2236.1 mg/kg, route intragastric; settings: in vivo, po, read-out: Activity; outline: as §4
Rattus norvegicus [23] = test: Acute toxicity in ICR rat assessed as hypokinetic beginning at 5000 mg/kg, administered intragastrically after 5 hrs; assay type: organism-based; set-up: dose 5000 mg/kg, route intragastric; settings: in vivo, po; outline: as §4
Rattus norvegicus [24] = test: Acute toxicity in ICR rat assessed as hypokinetic beginning at 1000 mg/kg, administered intragastrically after 5 hrs; assay type: organism-based; set-up: dose 1000 mg/kg, route intragastric; settings: in vivo, po; outline: as §4
[25] = Acute toxicity in ICR rat assessed as mortality at 1710 mg/kg, administered intragastrically after 14 days relative to control; assay type: organism-based; set-up: dose 1710 mg/kg, route intragastric; settings: in vivo, po, read-out: Activity; outline: as §4
Rattus norvegicus [26] = test: Acute toxicity in ICR rat assessed as weight loss at 2924 mg/kg, administered intragastrically after 2 weeks; assay type: organism-based; set-up: dose 2924 mg/kg, route intragastric; settings: in vivo, po, 336 h; outline: as §4
Rattus norvegicus [27] = test: Acute toxicity in ICR rat assessed as weight loss at 5000 mg/kg, administered intragastrically after 2 weeks; assay type: organism-based; set-up: dose 5000 mg/kg, route intragastric; settings: in vivo, po, 336 h; outline: as §4
Rattus norvegicus [28] = test: Acute toxicity in ICR rat assessed as hypokinetic beginning at 2924 mg/kg, administered intragastrically after 5 hrs; assay type: organism-based; set-up: dose 2924 mg/kg, route intragastric; settings: in vivo, po; outline: as §4
Rattus norvegicus [29] = test: Acute toxicity in ICR rat assessed as hypokinetic beginning at 1710 mg/kg, administered intragastrically after 5 hrs; assay type: organism-based; set-up: dose 1710 mg/kg, route intragastric; settings: in vivo, po; outline: as §4

Row | SMILES | IC50 [8] [nM] | Ki [8] [nM] | inhibition (Rattus norvegicus [9]) | Activity (Rattus norvegicus [1]) | Activity (Rattus norvegicus [2]) | Activity (Rattus norvegicus [3]) | Activity (Rattus norvegicus [4]) | Activity (Rattus norvegicus [5]) | Time (Rattus norvegicus [6]) [h] | Time (Rattus norvegicus [7]) [h] | Activity (Rattus norvegicus [10]) | further results
1 | CCCC(=O)N(Cc1ccc(-c2cc(F)ccc2-c2noc(=O)[nH]2)cc1)[C@H](C(=O)O)C(C)C | 20.8 | 14.1 | Dose-dependent effect | Non-toxic |  | Non-toxic |  | Active | 3 | 3 | Active | 
2 | CCCC(=O)N(Cc1ccc(-c2ccccc2-c2nc(=O)o[nH]2)cc1)[C@@H](Cc1ccccc1)C(=O)O | 26.5 | 17.9 | Dose-dependent effect | Non-toxic | inactive | Non-toxic | inactive | inactive |  |  | inactive | 
3 | CCCC(=O)N(Cc1ccc(-c2ccccc2-c2nc(=O)o[nH]2)cc1)[C@H](C(=O)O)C(C)C | 0.49 | 0.33 | Dose-dependent effect | Non-toxic | Active | Non-toxic | Active | Active | 3 | 3 | Active | mortality at 336 h [11]: 60%; mortality at 336 h [12]: 100%; Activity (Rattus norvegicus [13]): Toxic; Activity (Rattus norvegicus [14]): Toxic; Activity (Rattus norvegicus [15]): Non-toxic; Activity (Rattus norvegicus [16]): Non-toxic; mortality at 336 h [17]: 80%; mortality at 336 h [18]: 0%; Activity (Rattus norvegicus [19]): Non-toxic; LD50 [20]: 2320 mg/kg; Activity (Rattus norvegicus [21]): Non-toxic; mortality at 336 h [22]: 50%; Activity (Rattus norvegicus [23]): Toxic; Activity (Rattus norvegicus [24]): Non-toxic; mortality at 336 h [25]: 30%; Activity (Rattus norvegicus [26]): Non-toxic; Activity (Rattus norvegicus [27]): Non-toxic; Activity (Rattus norvegicus [28]): Toxic; Activity (Rattus norvegicus [29]): Toxic
4 | CCCCC(=O)N(Cc1ccc(-c2ccccc2-c2nnn[nH]2)cc1)[C@H](C(=O)O)C(C)C [VALSARTAN] | 2.64 | 2.22 | Dose-dependent effect | Non-toxic | Active | Non-toxic | Active |  |  |  |  | LD50 [20]: 308 mg/kg
5 | CCCCc1nc(Cl)c(CO)n1Cc1ccc(-c2ccccc2-c2nn[nH]n2)cc1 [LOSARTAN] |  |  |  |  |  |  |  |  |  |  |  | LD50 [20]: 2250 mg/kg
6 | CCCC(=O)N(Cc1ccc(-c2ccccc2-c2nc(=O)o[nH]2)cc1)[C@@H](CC(C)C)C(=O)O | 36 | 24.3 | Dose-dependent effect | Non-toxic | Active | Non-toxic | Active | Active | 3 | 3 | Active | 

The next lines start with results.

Row | IC50 [8] [nM] | Ki [8] [nM] | inhibition (Rattus norvegicus [9]) | SMILES | Activity (Rattus norvegicus [1]) | Activity (Rattus norvegicus [2]) | Activity (Rattus norvegicus [3]) | Activity (Rattus norvegicus [4]) | Activity (Rattus norvegicus [5]) | Time (Rattus norvegicus [6]) [h] | Time (Rattus norvegicus [7]) [h] | Activity (Rattus norvegicus [10]) | further results
7 | 9.82 | 6.65 | Dose-dependent effect | CCCCC(=O)N(Cc1ccc(-c2ccccc2-c2nc(=O)o[nH]2)cc1)[C@H](C(=O)O)C(C)C | Non-toxic | Active | Non-toxic | Active | Active | 3 | 3 | Active | 
8 | 1.6 | 1.03 | Dose-dependent effect | CCC(=O)N(Cc1ccc(-c2ccccc2-c2nc(=O)o[nH]2)cc1)[C@H](C(=O)O)C(C)C | Non-toxic | Active | Non-toxic | Active | Active | 3 | 3 | Active | 
9 | 18 | 12.2 | Dose-dependent effect | CCCCC(=O)N(Cc1ccc(-c2ccccc2-c2nc(=O)o[nH]2)cc1)[C@@H](Cc1ccccc1)C(=O)O | Non-toxic | inactive | Non-toxic | inactive | inactive |  |  | inactive | 
10 | 10.2 | 6.88 | Dose-dependent effect | CCCCC(=O)N(Cc1ccc(-c2ccccc2-c2nc(=O)o[nH]2)cc1)[C@@H](CC(C)C)C(=O)O | Non-toxic | inactive | Non-toxic | inactive | inactive |  |  | inactive | 
11 | 0.58 | 0.41 | Dose-dependent effect | CCCCC1=NC2(CCCC2)C(=O)N1Cc1ccc(-c2ccccc2-c2nnn[nH]2)cc1 [IRBESARTAN] | Non-toxic | Active | Non-toxic | Active | Active | 3 | 3 | Active | 
